In the library only some 2.6% were active in any assay of this set; here they are far more common.
GSIS activator = GLuc luminescence reporter in INS-1E cells, primary screen for activators of glucose-dependent secretion of insulin; 370,000 tested, 0.61% active; INS-1E GLuc reporter insulin secretion, 2-3 h; activation, % at 16.6 µM;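 active means lowest replicate activation of at least 40%, so every replicate reaches that level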
RAD52 anneal inh = RAD52 DNA annealing inhibitors, primary screen, biochemical, FRET, single point, set 2 | DNA repair protein RAD52 homolog (Homo sapiens), P43351 | recombinant RAD52 DNA annealing, FRET fluorescence | inhibition, % at 18.7 µM | 360,000 tested, 0.46% active;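 active means every replicate showing at least 50% inhibition; inconclusive means mean inhibition at least 50% but not in every replicate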
MLL AF4-AF9 inh = inhibitors of AF4 peptide binding to AF9, primary screen, biochemical, AlphaScreen, biotin-AF4 peptide, FLAG-AF9, single point. inhibition, % at 10 µM. Protein AF-9 (Homo sapiens), P42568. AID 651704, 2012. 350,000 tested, 0.47% active;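 active means every replicate reaching a set inhibition limit, whatever the replicate mean, cut at about 25% in these data; inconclusive means mean inhibition reaches that limit but some replicates miss it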
Target sequence (P42568 whole entry, looked up): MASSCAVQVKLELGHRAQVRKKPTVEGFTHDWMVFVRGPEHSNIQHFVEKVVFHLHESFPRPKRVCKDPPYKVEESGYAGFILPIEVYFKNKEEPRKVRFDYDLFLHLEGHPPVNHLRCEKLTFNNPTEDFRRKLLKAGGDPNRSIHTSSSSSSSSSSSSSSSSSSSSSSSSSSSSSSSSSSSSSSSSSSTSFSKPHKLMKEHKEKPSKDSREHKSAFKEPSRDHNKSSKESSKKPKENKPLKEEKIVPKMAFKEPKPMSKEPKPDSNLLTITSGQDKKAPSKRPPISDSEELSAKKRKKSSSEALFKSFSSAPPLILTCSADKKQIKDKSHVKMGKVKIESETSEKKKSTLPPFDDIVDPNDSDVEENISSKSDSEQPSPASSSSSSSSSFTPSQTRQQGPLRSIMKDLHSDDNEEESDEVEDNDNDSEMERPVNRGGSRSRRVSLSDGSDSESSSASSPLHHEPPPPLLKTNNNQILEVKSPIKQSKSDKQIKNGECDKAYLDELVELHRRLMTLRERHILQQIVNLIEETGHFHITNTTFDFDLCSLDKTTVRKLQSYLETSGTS
RAD54 branch = inhibitors of human RAD54 branch migration, primary screen, biochemical, fluorescence, single point; 360,000 tested, 0.14% active; AID 602329, 2012; RAD54 Holliday junction branch migration, FAM/BHQ fluorescence; inhibition, % at 10.4 µM;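 active means mean normalized replicate activity at least 40 and at least half of replicates scoring 40 or more; inconclusive means only one of the two criteria met; inactive means mean below 40 and under half of replicates reaching 40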;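 further: inhibitors cause a drop in the FAM fluorescence signal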
Ecoli rRNA inh = reduced GFP signal of wild-type E. coli, primary screen, bacterial rRNA inhibitor project, GFP/RFP fluorescence, OD600, single point | E. coli WT GFP vs humanized-ribosome RFP mutants, 24 h; active compounds read low; DMSO median 0, no signal -100 | AID 720706, 2013 | GFP signal change (wild-type ribosome), % (no concentration beside the values) | 350,000 tested, 1.6% active;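 active means significant combined selectivity score with lowered wild-type GFP, culture density cut under 30%, mutant RFP and density less affected; inactive means any of these conditions unmet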
E-sel inducer = E-selectin induction in HUVECs, primary screen, imaging, HUVEC, immunofluorescence imaging, single point; P16581; normalized: neutral wells 0, TNF-alpha wells 100; activation, % at 7.58 µM; 260,000 tested, 0.37% active; AID 686992, 2013;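 active means mean E-selectin-positive cell signal at least 10% of the positive control, reached in at least 60% of replicates, without over 20% cell loss; inconclusive means no rule given, readout overlaps actives, possibly toxicity-flagged; inactive means the rest, including those meeting only one limit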
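Test system: HUVEC; input: 3,000 HUVEC/well; measured by: immunofluorescence imaging; read-out: % PE-positive cells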
RAD52 DNA ctr = DNA-binding compounds via dye displacement, dose response, artefact control for RAD52 inhibitor project, biochemical, fluorescence polarization, cherry-pick. shares compounds with RAD52 anneal inh. Salmon sperm DNA/acridine orange FP displacement. 1,000 tested, 8% active. AC50, µM;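 active means fitted half-maximal concentration for signal loss at or below twice the highest dose tested, in every separate run, actives reach about 64 µM in these data; inconclusive means runs disagree, or flat partial signal loss, or poor fit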
A number is an active result; n = inactive; u = inconclusive; x = no result given; ! = not active in a repeat.

SMILES	GSIS activator	RAD52 anneal inh	MLL AF4-AF9 inh	RAD54 branch	Ecoli rRNA inh	E-sel inducer	RAD52 DNA ctr
CC(=O)c1ccc(-c2cnc3c(NC=O)cc(-c4ccc(N5CCN(C)CC5)cc4)cn23)cc1	x	67.0	n	n	n	x	n
COc1ccc(C2=Nn3c(nnc3-c3ccccc3F)SC2)cc1OC1CCCC1	n	n	n	n	n	n	n
Cc1cccc(CN2C(=O)c3ccccc3S(=O)(=O)c3ccc(C(=O)NCCCN4CCCC4)cc32)c1	n	51	n	n	n	x	n
CCC(C)Sc1ccc([C@H]2N[C@@](Cc3ccccc3)(C(=O)OC)[C@H]3C(=O)N(C)C(=O)[C@@H]23)cc1 (stereo partly specified)	n	97.8	n	n	n	n	n
CCCCCc1ccc(OCCCC[n+]2ccc(C)cc2)c(CCCCC)c1	109.4	65.6	u	x	n	n	n
CCN(CC)CCOC(=O)c1ccc(N)cc1	x	88	n	n	x	n	n
Cc1ccc(NC(=O)C2CCN(c3cnccn3)CC2)cc1	n	n	n	x	n	x	x
Cn1ncc(Br)c1C(=O)N1CCCC1	n	n	n	n	n	n	x
CC(C)C(=O)Nc1ccc2c(c1)C(=O)N(C)[C@@H]1CC[C@H](CC(=O)NCc3ccccc3)O[C@H]1CO2	n	n	n	n	n	n	x
CC(C)(c1ccccc1)c1ccc(OCCCN2CCNCC2)cc1	n	56.8	n	x	n	n	n
CCCCCc1ccc(OCCCC[n+]2cccc(C)c2)c(CCCCC)c1	174.1	76.3	u	x	n	n	n
CN(C)CCCNC(=O)C(=O)Nc1cc2c3c(c1)CC(=O)N3CCC2	n	96.9	n	n	n	x	n
Cc1c(C(=O)C(=O)NCCC2=CCCCC2)c2ccccc2n1C	x	n	n	x	n	x	x
CCCOc1cc(N)ccc1C(=O)OCCN(CC)CC	x	62	n	n	x	n	n
CC(C)C[C@@H]1CN(CCCC[C@H]2CNC(=O)C(=O)N2CCC2CCCCC2)C(=O)C(=O)N1Cc1ccccc1	n	n	n	x	n	x	x
CN1C(=O)c2cc(NC(=O)c3ccccc3Cl)ccc2OC[C@H]2O[C@H](CC(=O)NCC(F)(F)F)CC[C@@H]21	n	n	n	n	n	n	x
CC[n+]1c(C=C2C=C(C)OC(C)=C2)sc2ccccc21	n	58.7	n	x	n	n	n
CCCCCCCCCCCCCCCC[N+](C)(C)Cc1ccc(F)cc1	x	91	n	x	n	x	26µM
O=C(N[C@H]1CC[C@H](CCNC(=O)C2CCCCC2)O[C@@H]1CO)c1ccncc1	n	n	n	n	n	n	x
C[C@@H]1CN([C@@H](C)CO)C(=O)CCCn2cc(nn2)CO[C@@H]1CN(C)C(=O)Nc1cccc(Oc2ccccn2)c1	n	n	n	n	n	n	x
C[C@@H]1CN([C@H](C)CO)C(=O)c2cccc(NC(=O)Nc3cccc4ccccc34)c2O[C@@H]1CN(C)Cc1ccc(-c2ccccc2)cc1	n	x	x	x	n	n	x
C#CCN1[C@H](/C=C/C2CC2)[C@H](Cc2ccccc2)OC(=O)[C@@H]1Cc1ccccc1	x	n	n	x	x	x	x
CCN1CCN(Cc2ccc(NC(=O)c3ccc(C)c(NC(=O)C(=O)c4c[nH]c5ccccc45)c3)cc2C(F)(F)F)CC1	n	98.5!	n	n	n	n	n
COc1ccccc1NC(=S)NC12CN3CN(CN(C3)C1)C2	n	79.2	n	x	n	x	n
COc1ccc(C(=O)NCc2cc(C)nc3ccccc23)cc1OC	n	n	n	n	n	n	x
Cc1noc(C)c1NC(=O)N(C)C[C@@H]1Oc2ccc(NS(=O)(=O)c3ccc(Cl)cc3)cc2CC(=O)N([C@H](C)CO)C[C@H]1C	n	n	n	n	n	n	x
COc1ccc(C#Cc2ccc([C@@H]3[C@@H](CO)N4CCCCN(C)C[C@H]34)cc2)cc1	n	n	n	n	n	n	x
COCC(=O)O[C@]1(CCN(C)CCCc2nc3ccccc3[nH]2)CCc2cc(F)ccc2[C@@H]1C(C)C	n	54.3	n	n	n	n	n
